A selection: hits, their analogues and other compounds. The true share with any hit is near 1%.
KLK5 inh: kallikrein 5 (human) inhibition; recombinant hK5, fluorogenic AMC substrate cleavage; inhibition, % at 5 µM; 0.59% of 210,000 active;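 active = inhibition of 40% or more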;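 also: 0% = enzyme controls without compound and 100% = no-enzyme blanks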
Target sequence (Q9Y337 67-293 limits assumed): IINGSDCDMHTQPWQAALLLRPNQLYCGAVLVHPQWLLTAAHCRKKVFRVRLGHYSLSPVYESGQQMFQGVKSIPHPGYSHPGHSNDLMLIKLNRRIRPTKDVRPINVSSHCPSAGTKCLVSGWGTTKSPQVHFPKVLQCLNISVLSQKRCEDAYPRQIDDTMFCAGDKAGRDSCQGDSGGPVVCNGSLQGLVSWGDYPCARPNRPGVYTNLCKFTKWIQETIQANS
thrombin 1536: thrombin (human) inhibition. inhibition, % at 5 µM. alpha-thrombin, Boc-VPR-AMC fluorogenic substrate cleavage. AID 1046. 0.26% of 220,000 active;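 active = inhibition at or above 40%; inactive = inhibition below 40%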;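 also: 0% = enzyme with no compound and 100% = wells without enzyme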
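Test system: human alpha-thrombin; medium: pH 7.5 Tris-saline with Tween 20; times: reaction at room temperature; signal: AMC fluorescence at 355 nm excitation and 460 nm emission; also added: Boc-VPR-AMC substrate, 15 µM final; dosing: one concentration per compound, 5 µM, with 0.2% DMSO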
FXIa inh: inhibitors of human coagulation factor XIa; purified FXIa, Boc-Glu-Ala-Arg-AMC fluorogenic substrate; inhibition, % at 5 µM; P03951; AID 798; 0.14% of 220,000 active;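 active = inhibition of at least 40%; inactive = inhibition below 40%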;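 also: fluorescence of freed AMC excited at 355 nm; 0% = enzyme without compound and 100% = no enzyme blank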
FXIIa inh: blocks human coagulation factor XIIa protease activity. P00748. 0.3% of 220,000 active. AID 800. purified FXIIa, Boc-QGR-AMC fluorogenic substrate, 2 h. inhibition, % at 5 µM; in the data active = inhibition above about 40%;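 also: 0% = enzyme with no compound and 100% = blank without enzyme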
The depositor's hits bear a star.

How did CC(C)CC[n+]1ccn(-c2nc3ccccc3nc2[N-]S(=O)(=O)c2ccccc2)c1 do in these assays?
KLK5 inh: -17; thrombin 1536: 1; FXIa inh: 2; FXIIa inh: 15

Results for CC(C)(C)NC(=O)COC(=O)CCC(=O)c1cccs1 ?
KLK5 inh: 3; thrombin 1536: 0; FXIa inh: 1; FXIIa inh: 7

What do the screens show for `O=C(O)CC12CC3CC(C1)CC(n1ncc(N4CCC5(CC4)OCCO5)c(Cl)c1=O)(C3)C2`?
KLK5 inh: 3; thrombin 1536: -8; FXIa inh: 3; FXIIa inh: 5

How did COc1ccc(COCC(O)CN2CCOCC2)cc1OC (stereo not given) do in these assays?
KLK5 inh: 0; thrombin 1536: -17; FXIa inh: 5; FXIIa inh: 3

What do the screens show for `CCOC(=O)c1ccc(NC(=O)c2ccc3c(c2)OCO3)cc1`?
KLK5 inh: 2; thrombin 1536: 0; FXIa inh: -1; FXIIa inh: 11

How did CCOc1ccc(NC(=O)CN2C(=O)CSC(C)C2=O)cc1 (stereo not given) do in these assays?
KLK5 inh: -7; thrombin 1536: -29; FXIa inh: -8; FXIIa inh: 2

How did CSc1ccccc1C(=O)C1CCCN(S(=O)(=O)N(C)C)C1 (stereo not given) do in these assays?
KLK5 inh: 39; thrombin 1536: 13; FXIa inh: 33; FXIIa inh: 102*

Results for COc1ccccc1/C(O)=C(\C#N)c1nc2ccccc2[nH]1 ?
KLK5 inh: 1; thrombin 1536: -4; FXIa inh: 0; FXIIa inh: 9

How did COc1ccccc1CN(CC(=O)NCc1ccco1)C(=O)CNS(=O)(=O)c1ccccc1 do in these assays?
KLK5 inh: 0; thrombin 1536: 4; FXIa inh: -3; FXIIa inh: 0

Results for COc1cc(CNCc2c[nH]c3ccccc23)cc(OC)c1 ?
KLK5 inh: 1; thrombin 1536: 1; FXIa inh: 0; FXIIa inh: 12

How did CCC(=O)N1CCN(CCN=CC2=C(O)CC(C)(C)CC2=O)CC1 do in these assays?
KLK5 inh: 40*; thrombin 1536: 17; FXIa inh: 10; FXIIa inh: -9

What do the screens show for `Cc1ccccc1Oc1ncnc2oc(-c3ccccc3)cc12`?
KLK5 inh: 59*; thrombin 1536: 34; FXIa inh: 7; FXIIa inh: 22

What do the screens show for `O=[N+]([O-])c1cccc(/C=N/Nc2nc(NCc3ccccc3)nc(N3CCOCC3)n2)c1O`?
KLK5 inh: -19; thrombin 1536: -4; FXIa inh: -6; FXIIa inh: -1

What do the screens show for `Cc1ccc(NC(=O)Cn2cccc2)cc1C`?
KLK5 inh: -4; thrombin 1536: -4; FXIa inh: 13; FXIIa inh: 8

How did CNc1nc(N)c(C(=O)C23CC4CC(CC(C4)C2)C3)s1 do in these assays?
KLK5 inh: -9; thrombin 1536: -6; FXIa inh: -6; FXIIa inh: 6

What do the screens show for `CC(=O)NC(c1ccc(F)cc1)c1cccnc1` (stereo not given)?
KLK5 inh: 49*; thrombin 1536: 10; FXIa inh: 6; FXIIa inh: 12

How did COc1ccc(C(=O)NC(=S)Nc2cccc(Cl)c2N2CCOCC2)cc1[N+](=O)[O-] do in these assays?
KLK5 inh: 42*; thrombin 1536: 2; FXIa inh: 8; FXIIa inh: 15

What do the screens show for `CCOc1ccc(N=C2NN=C(c3cc(C)n(CC4CCCO4)c3C)CS2)cc1` (stereo not given)?
KLK5 inh: 45*; thrombin 1536: 10; FXIa inh: 30; FXIIa inh: 36

What do the screens show for `COc1cc(NC(=O)c2n[nH]c(=O)c3ccccc23)cc(OC)c1`?
KLK5 inh: 4; thrombin 1536: 1; FXIa inh: 1; FXIIa inh: 9

Results for Cc1ccc(OCC(=O)Nc2nnn(C)n2)c(C)c1 ?
KLK5 inh: -17; thrombin 1536: 4; FXIa inh: 28; FXIIa inh: 43*

What do the screens show for `O=C(CNCC1CCCO1)N1CCCc2ccccc21` (stereo not given)?
KLK5 inh: 52*; thrombin 1536: 15; FXIa inh: 6; FXIIa inh: 9

What do the screens show for `COc1ccc(N2C(=O)C(Cl)=C(N3CCCC3)C2=O)cc1`?
KLK5 inh: -23; thrombin 1536: 2; FXIa inh: 7; FXIIa inh: 13

Results for CC(=O)c1c(N2CCC(C(N)=O)CC2)nc(=S)n(-c2ccccc2)c1C ?
KLK5 inh: 45*; thrombin 1536: 14; FXIa inh: 9; FXIIa inh: 22

What do the screens show for `O=C(Cn1nc(C(F)F)cc1C(F)F)NNC(=S)Nc1ccc([N+](=O)[O-])cc1`?
KLK5 inh: -8; thrombin 1536: -1; FXIa inh: -2; FXIIa inh: 8

How did CC(C)c1cc(C(=O)Nc2cccnc2)no1 do in these assays?
KLK5 inh: 45*; thrombin 1536: 14; FXIa inh: 6; FXIIa inh: 21

How did Cc1cnc(C(=O)Nc2nnc(C(C)C)s2)cn1 do in these assays?
KLK5 inh: -36; thrombin 1536: 0; FXIa inh: 11; FXIIa inh: 14

Results for CCn1cc(S(=O)(=O)CC(=O)Nc2ccc(OC)cc2)c2ccccc21 ?
KLK5 inh: 41*; thrombin 1536: 30; FXIa inh: 18; FXIIa inh: 31

Results for Cc1ccc(NCCC(=O)c2ccc(Cl)cc2)cc1C ?
KLK5 inh: 47*; thrombin 1536: 8; FXIa inh: 4; FXIIa inh: 13

Results for CCc1ccc(C(=O)COC(=O)c2cccc(N3C(=O)c4c(C)nc5ccccc5c4C3=O)c2)cc1 ?
KLK5 inh: 51*; thrombin 1536: 9; FXIa inh: 0; FXIIa inh: 17

How did COc1ccc(/C=C/C(=O)Nc2ccccc2C)cc1S(=O)(=O)N1CCOCC1 do in these assays?
KLK5 inh: 18; thrombin 1536: 8; FXIa inh: 8; FXIIa inh: 22

How did COC(/C=C/Nc1ccc(Br)cc1)=C(C#N)C#N do in these assays?
KLK5 inh: 49*; thrombin 1536: 38; FXIa inh: 2; FXIIa inh: 17

What do the screens show for `Cc1ccc(N2C(=S)NC3c4ccccc4OC2(C)C3C(=O)N(C)C)cc1` (stereo not given)?
KLK5 inh: 5; thrombin 1536: 44*; FXIa inh: 0; FXIIa inh: 15

What do the screens show for `Cc1nnc(NC(=O)CSC2CCCCC2)s1`?
KLK5 inh: -26; thrombin 1536: -10; FXIa inh: -7; FXIIa inh: 4

How did CCOC(=O)C1=C(C)NC(=S)N(C(C)=O)C1c1ccc(OC)c(OC)c1 (stereo not given) do in these assays?
KLK5 inh: 48*; thrombin 1536: 21; FXIa inh: 17; FXIIa inh: 48*

How did COC(=O)c1[nH]c(C)c(/C(O)=C2\C(=O)C(=O)N(CCN(C)C)C2c2cccc(OC)c2OC)c1C (stereo not given) do in these assays?
KLK5 inh: 56*; thrombin 1536: 11; FXIa inh: 5; FXIIa inh: 44*
